Results published in PubChem BioAssay.
Activity calls are given as the source filed them. Cut-off read from the data, not from the text of the source, unless noted: active = inhibition above about 30%; inactive = the rest.

Experiments:
[1] = Her2 expression decrease, cell viability multiplex – SKBR3 breast tumor cells, AlphaScreen, ATP viability, primary screen (AID 461;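 active = Her2 level under about 52% in both replicate screens, with viability over 70% of control, limit read from the data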;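 for Her2 level: lower value means less Her2 protein in the cells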;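 for viability: percent of carrier control wells set as 100% viability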); details: SKBR3 Her2 protein level, 18-24 h, measured here: SKBR3 viability, ATP luminescence, at 10 µM
[2] = target: Receptor tyrosine-protein kinase erbB-2 (Homo sapiens) (UniProt P04626); assay: as above; details: 18-24 h, at 10 µM, stronger effect = lower value
Receptor tyrosine-protein kinase erbB-2 (Homo sapiens), sequence (P04626 whole entry, looked up): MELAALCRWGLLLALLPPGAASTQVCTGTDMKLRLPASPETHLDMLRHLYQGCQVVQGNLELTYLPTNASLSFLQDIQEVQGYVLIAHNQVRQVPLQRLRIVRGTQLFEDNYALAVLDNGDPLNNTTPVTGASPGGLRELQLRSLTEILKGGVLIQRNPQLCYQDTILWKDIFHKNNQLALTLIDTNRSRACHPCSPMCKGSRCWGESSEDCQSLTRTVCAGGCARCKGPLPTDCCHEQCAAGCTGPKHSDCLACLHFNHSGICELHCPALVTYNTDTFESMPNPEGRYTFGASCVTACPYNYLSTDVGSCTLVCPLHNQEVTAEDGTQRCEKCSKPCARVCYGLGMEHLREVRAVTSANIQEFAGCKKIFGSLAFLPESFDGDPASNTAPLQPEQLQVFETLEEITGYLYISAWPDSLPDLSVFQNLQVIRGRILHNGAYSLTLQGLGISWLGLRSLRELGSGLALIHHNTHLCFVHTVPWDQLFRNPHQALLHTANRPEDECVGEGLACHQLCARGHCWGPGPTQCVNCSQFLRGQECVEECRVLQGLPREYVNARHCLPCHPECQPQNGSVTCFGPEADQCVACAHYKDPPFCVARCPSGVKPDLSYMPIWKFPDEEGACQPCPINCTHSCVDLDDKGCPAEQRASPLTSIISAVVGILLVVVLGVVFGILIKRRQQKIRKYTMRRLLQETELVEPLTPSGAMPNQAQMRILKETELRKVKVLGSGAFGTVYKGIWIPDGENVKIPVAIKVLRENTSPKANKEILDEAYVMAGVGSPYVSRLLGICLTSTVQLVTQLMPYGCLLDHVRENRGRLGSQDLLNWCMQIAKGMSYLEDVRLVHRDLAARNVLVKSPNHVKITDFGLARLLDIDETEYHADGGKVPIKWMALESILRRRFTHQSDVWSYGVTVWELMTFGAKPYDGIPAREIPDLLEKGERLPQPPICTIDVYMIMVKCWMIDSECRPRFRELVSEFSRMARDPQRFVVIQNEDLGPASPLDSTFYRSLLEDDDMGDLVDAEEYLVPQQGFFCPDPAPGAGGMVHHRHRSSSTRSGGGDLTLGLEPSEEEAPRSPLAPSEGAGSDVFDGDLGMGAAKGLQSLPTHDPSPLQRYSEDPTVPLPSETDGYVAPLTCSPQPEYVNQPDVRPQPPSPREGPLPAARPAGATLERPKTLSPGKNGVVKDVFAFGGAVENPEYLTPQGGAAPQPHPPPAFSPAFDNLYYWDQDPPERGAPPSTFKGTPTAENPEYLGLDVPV

[3] = reduced viability of SK-BR-3 breast cancer cells – cell-based, 24 h, human, pilot screen (AID 572;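 active = viability at or below 10% of carrier control in both of two separate runs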;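 note: compound exposure lasted between 18 and 24 h rather than exactly 24 h; 100% = carrier-treated control wells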); details: SK-BR-3 viability, CellTiter-Glo luminescence, at 10 µM, stronger effect = lower value
[4] = HUVEC growth inhibition – cell-based, human, primary screen (AID 575;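 active = viability at or below 30% in both replicate assays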;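 note: 100% = median of untreated cell wells with 0.1% DMSO on each plate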); details: HUVEC proliferation, CellTiter-Glo luminescence, 72 h; at 10 µM; stronger effect = lower value
How it was run: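 Test system: HUVEC primary cells. Quantity: 1250 endothelial cells in each well. Dosing: single-point 10 µM, DMSO 0.1% final. Incubation: 72 h treatment at 37 °C. Measured by: CTG luminescence. Control set: DMSO cell controls and MePR drug controls. Plate: collagen-coated 384-well format.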

[5] = H69AR cell proliferation blockers – human, duplicate replicates, primary screen (AID 580;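 active = viability at or under a set limit in both replicates, limit being median viability minus 3 SD, cut at about 48% in these data, passing the limit was not always enough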;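 note: 100% = mean luminescence of untreated wells and 0% = no signal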); details: H69AR lung tumor cells viability, ATP luminescence, 72 h; at 10 µM; stronger effect = lower value
[6] = MRP1 drug-resistance reversers in H69AR cells – cell-based, doxorubicin co-treatment, pilot screen (AID 601;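 active = viability loss from added drug above about 55%, and viability with drug at most 40%, in both replicates, limit read from the data, passing the limit was not always enough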); details: CellTiter-Glo, 72 h, at 10 µM; for differential viability (reversal): stronger effect = higher value
[7] = yeast transport mutant growth inhibition pilot in 384-well plates, post-Golgi transport modulator project (AID 636; in the data active = inhibition above about 31%); details: absorbance 615 nm, about 18 h, stronger effect = higher value
[8] = growth suppression of yeast trafficking mutant, preliminary HTS, modulators of trafficking downstream of Golgi apparatus project, 1536-format plate, OD 615 nm (AID 637); details: yeast transport mutant growth, absorbance 615 nm, 18 h; stronger effect = higher value
[9] = H69AR cells + 2 uM doxorubicin, measured here: viability with 2 uM doxorubicin, stronger effect = lower value
[10] = H69AR cells, compound alone cytotoxicity

Row | Structure (SMILES) | viability [1] [%] | Her2 level [2] | viability [3] | viability [4] | viability [5] | differential viability (reversal) ([6]; H69AR cells + 2 uM doxorubicin) | viability [6, 9] [%] | viability [6, 10] [%] | inhibition [7] | inhibition [8]
1 | Cn1c(C(=O)N2CCN(C(=O)c3ccco3)CC2)cc2c(=O)n3ccccc3nc21 | 100 | 104% (inactive) | 100% (inactive) | 82.3% (inactive) | 82.6% (inactive) | -0.835% (inactive) | 83.4 | 82.6 | 0.26% (inactive) | -0.98% (inactive)
2 | COC(=O)c1ccccc1NC(=O)CSc1nnnn1C1CCCCC1 | 120 | 112% (inactive) | 120% (inactive) | 81.2% (inactive) | 85.9% (inactive) | 0.925% (inactive) | 85 | 85.9 | -5.6% (inactive) | -2.26% (inactive)
3 | COc1cccc(C(=O)n2cnnc2N)c1OC | 120 | 88.5% (inactive) | 120% (inactive) | 89.2% (inactive) | 89.9% (inactive) | 6.76% (inactive) | 83.1 | 89.9 | -5.6% (inactive) | -3.49% (inactive)
4 | OC(COc1ccccc1)CN1C2=NCCCN2c2ccccc21 (stereo not given) | 80.5 | 79.5% (inactive) | 80.5% (inactive) | 97.4% (inactive) | 92.6% (inactive) | 7.67% (inactive) | 85 | 92.6 | -4.93% (inactive) | 3.11% (inactive)
5 | CCCN1CCC(NC(=O)Nc2ccc(OC)c(OC)c2)CC1 | 124 | 96.5% (inactive) | 124% (inactive) | 111% (inactive) | 90.7% (inactive) | 4.61% (inactive) | 86.1 | 90.7 | -1.69% (inactive) | -2.33% (inactive)
6 | Cc1nc2c(-c3ccccc3)c(C)nn2c(C)c1CCC(=O)O | 97.5 | 100% (inactive) | 97.5% (inactive) | 85.5% (inactive) | 86.2% (inactive) | -0.87% (inactive) | 87 | 86.2 | -4% (inactive) | 5.57% (inactive)
7 | CC(=O)C1=C(C)NC(SCSc2ccccc2)=C(C#N)C1c1cccnc1 (stereo not given) | 80 | 106% (inactive) | 80% (inactive) | 81.7% (inactive) | 94.1% (inactive) | 6.64% (inactive) | 87.5 | 94.1 | 0.91% (inactive) | -1.64% (inactive)
8 | CCn1c(SCc2nc3ccccc3c(=O)[nH]2)nnc1-c1cccnc1 | 84.5 | 98% (inactive) | 84.5% (inactive) | 104% (inactive) | 95.2% (inactive) | 4.33% (inactive) | 90.9 | 95.2 | -0.13% (inactive) | -0.16% (inactive)
9 | CC(C)(C)OC(=O)N1CCC(C(=O)N[C@H](Cc2ccccc2)C(=O)O)CC1 | 101 | 93.5% (inactive) | 101% (inactive) | 108% (inactive) | 98.2% (inactive) | 3.02% (inactive) | 95.1 | 98.2 | -10.4% (inactive) | 3.5% (inactive)
10 | Cc1noc(COc2ccccc2OCC(O)CNC(C)(C)C)n1 (stereo not given) | 101 | 89% (inactive) | 101% (inactive) | 103% (inactive) | 97% (inactive) | 7.13% (inactive) | 89.9 | 97 | -5.21% (inactive) | -9.37% (inactive)
11 | NC(=O)C1CCN(CC(=O)N2c3ccccc3CCc3ccccc32)CC1 | 117 | 114% (inactive) | 117% (inactive) | 103% (inactive) | 93.9% (inactive) | 1.55% (inactive) | 92.3 | 93.9 | -5.53% (inactive) | 5.25% (inactive)
12 | O=C(NCC(c1cccnc1)N1CCOCC1)c1ccco1 (stereo not given) | 97 | 71% (inactive) | 97% (inactive) | 106% (inactive) | 98.9% (inactive) | 8.38% (inactive) | 90.6 | 98.9 | -4.87% (inactive) | 1.17% (inactive)
13 | CC1Cc2nc(SCC(=O)Nc3ccccc3F)n(C)c(=O)c2S1 (stereo not given) | 104 | 89.5% (inactive) | 104% (inactive) | 92.4% (inactive) | 93.5% (inactive) | -0.345% (inactive) | 93.8 | 93.5 | -7.95% (inactive) | 4.29% (inactive)
14 | Cn1c(=O)c2c(nc(NCc3ccccc3)n2CCCc2ccccc2)n(C)c1=O | 84 | 88% (inactive) | 84% (inactive) | 69.5% (inactive) | 83.4% (inactive) | -9.82% (inactive) | 93.2 | 83.4 | -0.81% (inactive) | -3.11% (inactive)
15 | CCN1CCCC1CNC(=O)CS(=O)(=O)Cc1nc(-c2ccccc2C)oc1C (stereo not given) | 97 | 92.5% (inactive) | 97% (inactive) | 83% (inactive) | 88.1% (inactive) | 0.015% (inactive) | 88.1 | 88.1 | -3.6% (inactive) | 1.64% (inactive)
16 | CN=C1CC(C)(C)CC(=O)/C1=C(/O)CCC(=O)NC | 104 | 84% (inactive) | 104% (inactive) | 95.5% (inactive) | 102% (inactive) | 10.2% (inactive) | 92.1 | 102 | -2.63% (inactive) | -3.97% (inactive)

Row | Structure (SMILES) | viability [1] [%] | Her2 level [2] | viability [3] | viability [4] | viability [5] | differential viability (reversal) ([6]; H69AR cells + 2 uM doxorubicin) | viability [6, 9] [%] | viability [6, 10] [%] | inhibition [7] | inhibition [8]
17 | COc1ccccc1C(=O)N1CCNC(=O)C1CC(=O)Nc1ccc(Cl)cc1 (stereo not given) | 97.5 | 89.5% (inactive) | 97.5% (inactive) | 99.6% (inactive) | 95.5% (inactive) | -2.83% (inactive) | 98.3 | 95.5 | 1.71% (inactive) | -2.74% (inactive)
18 | CCCCCc1c(C)nc(Nc2nc(C)c3cc(OC)ccc3n2)[nH]c1=O | 92.5 | 85.5% (inactive) | 92.5% (inactive) | 55.2% (inactive) | 78% (inactive) | 22.3% (inactive) | 55.7 | 78 | -7.7% (inactive) | 11.1% (inactive)
19 | CCOc1ccc(Oc2nc(Nc3ccc(C)cc3)nc(N(C)C)n2)nn1 | 85.5 | 92% (inactive) | 85.5% (inactive) | 89.3% (inactive) | 95.3% (inactive) | 11.3% (inactive) | 84 | 95.3 | -4.19% (inactive) | 1.97% (inactive)
20 | Cc1ccc2cc(C#N)c(N3CCCC3)nc2c1C | 77 | 70.5% (inactive) | 77% (inactive) | 91.4% (inactive) | 74.8% (inactive) | -3.67% (inactive) | 78.5 | 74.8 | -5.27% (inactive) | -2.33% (inactive)
21 | CCSc1nc(C)nc2c1oc1ccccc12 | 78.5 | 82% (inactive) | 78.5% (inactive) | 92.6% (inactive) | 97.7% (inactive) | 10% (inactive) | 87.7 | 97.7 | -4.67% (inactive) | -5.74% (inactive)
22 | O=C(Oc1ccc2c(c1)CCC2)N1CCOCC1 | 90 | 144% (inactive) | 90% (inactive) | 99.9% (inactive) | 95.6% (inactive) | 6.64% (inactive) | 88.9 | 95.6 | 4.87% (inactive) | -5% (inactive)
23 | CC1CN(C(=O)c2scc3c2OCCO3)CC(C)O1 (stereo not given) | 102 | 76% (inactive) | 102% (inactive) | 101% (inactive) | 104% (inactive) | 12.1% (inactive) | 91.9 | 104 | -7.3% (inactive) | 5.24% (inactive)
24 | Cc1cccc(NS(=O)(=O)c2cc(C(=O)OCC(=O)Nc3cc(C)on3)ccc2C)c1 | 93 | 86% (inactive) | 93% (inactive) | 77.7% (inactive) | 112% (inactive) | 10.1% (inactive) | 102 | 112 | -2.8% (inactive) | -2.26% (inactive)
25 | CC1CCCCC1NC(=O)CCCc1nc2ccccc2c(=O)[nH]1 (stereo not given) | 80.5 | 93.5% (inactive) | 80.5% (inactive) | 105% (inactive) | 110% (inactive) | 13.7% (inactive) | 96.2 | 110 | 0.27% (inactive) | 2.46% (inactive)
26 | Cc1nc2scc(-c3cccs3)c2c(=O)n1-n1cccc1 | 92 | 107% (inactive) | 92% (inactive) | 82.3% (inactive) | 99.3% (inactive) | 14.4% (inactive) | 84.8 | 99.3 | -1.79% (inactive) | -7.83% (inactive)
27 | c1ccc(CCn2nnnc2CN2CCN(C3CCCC3)CC2)cc1 | 97.5 | 95% (inactive) | 97.5% (inactive) | 109% (inactive) | 107% (inactive) | 19.1% (inactive) | 87.5 | 107 | 2.03% (inactive) | -6.51% (inactive)
28 | CC(=O)c1cc(-c2ccc(F)cc2)n(CCC(=O)Nc2cc(C)[nH]n2)c1C | 105 | 82.5% (inactive) | 105% (inactive) | 102% (inactive) | 104% (inactive) | 18.3% (inactive) | 85.5 | 104 | -6.62% (inactive) | 2.46% (inactive)
29 | O=C(Nc1cccnc1N1CCOCC1)c1ccco1 | 110 | 86% (inactive) | 110% (inactive) | 115% (inactive) | 92% (inactive) | 7.89% (inactive) | 84.2 | 92 | -7.3% (inactive) | -4.67% (inactive)
30 | CC1(C)Cc2c(sc3c2C2=NCCN2C=N3)CO1 | 111 | 104% (inactive) | 111% (inactive) | 91.5% (inactive) | 90.9% (inactive) | 1.75% (inactive) | 89.2 | 90.9 | -3.82% (inactive) | -4.55% (inactive)
31 | CCOC(=O)N1CCN(c2c(NCCN(C)Cc3ccccc3)c(=O)c2=O)CC1 | 98 | 95% (inactive) | 98% (inactive) | 84.3% (inactive) | 99% (inactive) | 6.12% (inactive) | 92.9 | 99 | 0.27% (inactive) | -2.3% (inactive)
